Screening results: PubChem, Broad Institute
Most compounds without a hit are left out; they make up all but 0.98% or so of the library.
Rtt109 HAT inh: inhibitors of C. albicans Rtt109/Vps75 HAT, primary screen, biochemical, ThioGlo CoA-SH fluorescence, plate reader | inhibition, % at 34.9 µM | actives 0.16% (n = 330,000) | AID 540336, 2011 | Histone acetyltransferase RTT109 (Candida albicans (strain SC5314 / ATCC MYA-2876)), … | purified Rtt109/Vps75, 4 h;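 active = inhibition of at least 50% in every replicate; inconclusive = best replicate reaches 50% inhibition but some replicates fall short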
Target sequence (Q5AAJ8 whole entry, looked up): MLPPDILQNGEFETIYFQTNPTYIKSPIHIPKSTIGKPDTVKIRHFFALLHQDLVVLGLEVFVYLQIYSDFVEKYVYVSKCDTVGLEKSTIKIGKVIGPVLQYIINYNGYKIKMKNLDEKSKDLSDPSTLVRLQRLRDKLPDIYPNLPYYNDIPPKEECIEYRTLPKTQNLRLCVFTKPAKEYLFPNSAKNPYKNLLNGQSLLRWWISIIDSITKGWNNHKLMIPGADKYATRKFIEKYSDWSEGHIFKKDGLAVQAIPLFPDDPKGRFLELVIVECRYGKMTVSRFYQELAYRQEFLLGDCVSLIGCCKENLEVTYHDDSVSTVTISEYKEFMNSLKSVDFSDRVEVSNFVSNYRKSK
ERAP1 HTS inh: human ERAP1 aminopeptidase inhibitors, primary screen, biochemical, single point, plate reader | Endoplasmic reticulum aminopeptidase 1 (Homo sapiens), Q9NZ08 | recombinant ERAP1, Leu-AMC fluorescence, 60 min | inhibition, % at 10.7 µM | actives 0.15% (n = 340,000);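 active = mean replicate inhibition of at least 30%, or all replicates individually reaching that 30% level; inactive = mean below 30% and not every replicate reaching it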;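 note: 0% = neutral control wells and 100% = L-leucinethiol positive control wells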
PGC1a acetyl inh: inhibitors of PGC1a acetylation signal, primary screen, cell-based, U2OS, AlphaScreen, inhibitor mode. AlphaScreen anti-acetyl-lysine; with virally co-expressed GCN5 acetyltransferase. inhibition, % at 15.6 µM. actives 0.17% (n = 350,000);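 active = every replicate shows inhibition of at least 40%; inconclusive = mean inhibition at least 40% but some replicate below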;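 note: 0% = neutral control wells and 100% = positive control wells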
Statin myotox sup: suppressors of statin myotoxicity in C2C12 myotubes, primary screen, cell-based, single point, plate reader. C2C12 myotubes + simvastatin, ATP luminescence, 48 h; scaled: DMSO 0, geranylgeraniol control 100. rescue of ATP level, % at 7.49 µM. actives 0.78% (n = 330,000). AID 602340, 2012;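 active = mean ATP rescue above about 67%, or every replicate alone reaching that limit, limit read from the data, passing the limit was not always enough; inconclusive = no clear call, values can overlap the other calls; inactive = mean under the limit and some replicate under it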;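 note: myotubes were challenged with 10 µM simvastatin during compound exposure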
S100A4 MyoIIA: inhibitors of S100A4-myosin IIA peptide binding, primary screen, biochemical, fluorescence polarization, TAMRA-MyoIIA peptide; Protein S100-A4 (Homo sapiens), P26447; inhibition, % at 10.7 µM; actives 0.14% (n = 360,000); AID 652163, 2013;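 active = mean inhibition of at least 70% across replicates, with every replicate also reaching that level; inconclusive = mean inhibition reaches 70% but some replicates fall short; inactive = mean inhibition below 70%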
Target sequence (P26447 whole entry, looked up): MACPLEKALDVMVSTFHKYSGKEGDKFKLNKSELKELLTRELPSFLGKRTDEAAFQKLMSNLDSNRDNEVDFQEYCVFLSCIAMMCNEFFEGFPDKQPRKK
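System – human S100A4 monomer protein, biochemical binding assay · Buffer or medium – Calcium-containing HEPES buffer, pH 7.2 · Timing – 5 min between mix addition and reading · Also added – TAMRA-labelled myosin IIA heavy-chain peptide probe, 5 nM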
* hit, by the source's call; ? = inconclusive; . = no result shown.

SMILES | Rtt109 HAT inh | ERAP1 HTS inh | PGC1a acetyl inh | Statin myotox sup | S100A4 MyoIIA
COc1ccc2c3c(n(C)c2c1)[C@H](CO)N(Cc1ccccc1OC)CC31CN(CC2CCOCC2)C1 | . | . | 3 | . | .
COc1ccc(S(=O)(=O)N(CCCN2CCOCC2)Cc2ccc(OC)c(OC)c2)cc1 | 3 | . | 7 | 94* | .
CO[C@@H](CN(C)C(=O)c1ccccc1F)[C@@H](C)CN([C@@H](C)CO)S(=O)(=O)c1ccc(C)cc1 | . | 1 | -7 | 2 | 0
CC1CCc2nc(NC(=O)CN3CCOCC3)sc2C1 (stereo not drawn) | -12 | . | 6 | 0 | .
O=c1c2cc(F)ccc2sn1-c1ccc(F)cc1 | ? | . | 8 | -35 | .
Oc1[nH]c2ccccc2c1C=Nc1ccc2c(c1)OCO2 | -1 | . | 12 | 118* | .
O=C(C1CCC1)N1CC2(C1)[C@H](c1ccccc1)[C@@H](CO)N2Cc1ccccc1F | . | 1 | -19 | . | 11
O=C(NC(=S)Nc1ccccc1N1CCCC1)c1cccs1 | -14 | 1 | 51* | . | -7
CCC(C)c1cc(S(=O)(=O)N2CCOCC2)ccc1OC (stereo not drawn) | -6 | . | -24 | 82* | .
Cc1ccc(NC(=O)COc2ccc(S(=O)(=O)N3CCOCC3)cc2)cc1 | 2 | . | -15 | 152* | .
CC(=O)N1CCc2cc(S(=O)(=O)NCCCN3CCN(Cc4ccccc4)CC3)ccc21 | -1 | . | 5 | -3 | .
O=C(C1CCCC1)N1CCCCN2[C@H](CO)[C@@H](c3ccc(-c4cccc(F)c4)cc3)[C@H]2C1 | . | -1 | -18 | . | -5
CSC(=S)N/N=C/c1ccccc1 | . | 1 | -20 | 87* | 5
C[N+]1(CC(=O)OCCCC2CCCCC2)CCCC1 | 14 | 108* | . | . | -3
CCCNC(=O)C[C@@H]1C[C@@H]2c3cc(NC(=O)c4cccnc4)ccc3O[C@@H]2[C@H](CO)O1 | . | . | 2 | -5 | .
COc1ccc(CNC(=O)C[C@@H]2C[C@@H]3c4cc(NS(C)(=O)=O)ccc4O[C@@H]3[C@H](CO)O2)cc1 | . | 2 | -3 | 2 | 40
C[C@H](CO)N1C[C@H](C)[C@@H](CN(C)CC2CCCCC2)OCCCC[C@H](C)Oc2ccc(NC(=O)C3CCCCC3)cc2C1=O | . | 1 | 28 | . | 14
COc1cc(/C=C/C(=O)OCC(=O)Nc2cc(S(=O)(=O)N3CCOCC3)ccc2Cl)cc(OC)c1OC | 3 | 1 | 7 | 109* | 4
Cc1cc2ncn(/N=C/c3ccc(-c4ccccc4)o3)c2cc1C | -2 | 5 | -5 | 146* | -3
CCOC(=O)c1cnn(-c2ncnc3sc(C)c(C)c23)c1N | 4 | . | -1 | 81* | .
O=C(/C(=C/c1ccc(Cl)cc1)c1nc2ccccc2[nH]1)c1cccs1 | -9 | . | 1 | 181* | .
CCOC(=O)CNc1c(-c2ccccc2)nc2ccc(Cl)cn12 | -14 | . | -3 | 98* | .
CCOC(=O)/C=C/S(=O)(=O)c1ccc(NC(C)=O)cc1 | 124* | . | . | -231 | .
Cn1c(N)c(C(=O)COC(=O)c2ccc(F)cc2Cl)c(=O)n(C)c1=O | 0 | 1 | 9 | 4 | 6
COc1ccc(S(=O)(=O)Nc2ccc3c(c2)CC(=O)N([C@@H](C)CO)C[C@H](C)[C@@H](CN(C)Cc2ccc(Cl)c(Cl)c2)O3)cc1 | . | 4 | -16 | 122* | -1
SMILES | Rtt109 HAT inh | ERAP1 HTS inh | PGC1a acetyl inh | Statin myotox sup | S100A4 MyoIIA
O=C(O)CCCCCN1C(=O)/C(=C\c2ccc(-c3ccc(Cl)cc3)o2)SC1=S | 11 | -2 | 11 | 133* | -12
COc1ccc(S(=O)(=O)Nc2ccc3c(c2)CC(=O)N([C@H](C)CO)C[C@H](C)[C@H](CN(C)Cc2ccc(Oc4ccccc4)cc2)O3)cc1 | . | 2 | -5 | 5 | -8
C[C@H](NC(=O)C[C@H]1CC[C@@H]2[C@H](COc3ccc(NS(=O)(=O)c4ccc(Cl)cc4)cc3C(=O)N2C)O1)c1ccccc1 | . | . | 2 | -23 | .
COc1cccc(NC(=O)N(C)C[C@@H]2OCc3ccccc3-c3c(n(C)c4ccccc34)C(=O)N([C@@H](C)CO)C[C@@H]2C)c1 | . | -2 | 3 | 12 | 97*
CCCNC(=O)c1c(N)n(-c2cccc(OC)c2)c2nc3ccccc3nc12 | 5 | -8 | -10 | 106* | 2
O=C(C1CC1)N1CC(=O)N2[C@H](CO)[C@@H](c3ccc(C#Cc4cccc(F)c4)cc3)[C@H]2C1 | . | 0 | -11 | . | -10
Cc1cc(C)n(C(=O)c2cccc(S(=O)(=O)N3CCCCC3)c2)n1 | 14 | -2 | 6 | -3 | -1
CCCNC(=O)C[C@@H]1CC[C@H]2[C@@H](COc3ccc(NC(=O)c4cc(C)on4)cc3C(=O)N2C)O1 | . | -1 | 12 | 8 | -2
CCCC1CC(CCc2ccccc2)OS(=O)(=O)N1 (stereo not drawn) | 3 | -2 | -3 | 95* | -7
C[C@@H]1CN([C@@H](C)CO)C(=O)Cc2cc(NS(C)(=O)=O)ccc2O[C@H]1CN(C)C(=O)Nc1cccc2ccccc12 | . | 4 | 6 | 16 | 22
CN(CC(=O)Nc1ccc(F)cc1)C(=O)COc1ccccc1Cc1ccccc1 | 51* | -3 | -5 | 13 | 2
CCc1cc(=O)oc2c(CN3CCN(C)CC3)c(O)ccc12 | -3 | 36* | 14 | -2 | 2
N#C/C(=C/c1ccc(OCc2ccc(C(=O)O)cc2)c(Br)c1)c1cccc(F)c1 | 5 | 2 | 96* | 10 | -26
